Laboratory results taken from ChEMBL document CHEMBL3994613, “Diaryltriazenes as antibacterial agents against methicillin resistant Staphylococcus aureus (MRSA) and Mycobacterium smegmatis” (Eur J Med Chem, 2017).
In brackets after ≈: the same amount, converted by molar mass.

Experiments:
[1] = tested on: Mycolicibacterium smegmatis; experiment: Antimycobacterial activity against Mycobacterium smegmatis MC2 155 after 3 days by broth macrodilution method; type: functional; settings: str. MC2 155, 72 h
Staphylococcus aureus [2] = experiment: Antibacterial activity against methicillin-resistant Staphylococcus aureus USA300 by broth microdilution method
Escherichia coli [3] = experiment: Antibacterial activity against Escherichia coli DH10beta harboring pHuLUC3 after 18 to 20 hrs by microdilution method; type: functional
Procedure, shortened: (§1)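 EUCAST broth microdilution in LB broth. Inoculum prepared by direct colony suspension from 20–24 h LB agar (E. coli DH10β) or 5% sheep blood BHI agar (MRSA USA300) growth. Final inoculum 2×10^4 CFU/mL, 18–20 h aerobic at 37 °C, growth read on a plate reader, at least duplicate.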

[4] = tested on: Mycolicibacterium smegmatis; experiment: Antimycobacterial activity against Mycobacterium smegmatis MC2 155 after 94 to 98 hrs by microdilution method; type: functional; settings: str. MC2 155
Procedure, shortened: (§2)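 Microdilution in TSB broth. Inoculum from colonies grown 96 h on TSA, final 1×10^5 CFU/mL, aerobic 94–98 h at 37 °C, growth read on a plate reader, at least duplicate.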

Staphylococcus aureus [5] = experiment: Antibacterial activity against methicillin-resistant Staphylococcus aureus USA300 after 18 to 20 hrs by microdilution method; type: functional; procedure, shortened: as §1
Staphylococcus aureus [6] = experiment: Bactericidal activity against methicillin-resistant Staphylococcus aureus USA300 after 18 to 20 hrs by microdilution method; type: functional; procedure, shortened: as §1
Staphylococcus aureus [7] = experiment: Induction of membrane integrity impairment in Staphylococcus aureus USA300 assessed as cells with intact membrane at 8 ug/ml measured after 30 mins by Baclight assay relative to control; type: functional
Procedure, shortened: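 LIVE/DEAD BacLight fluorescence assay. Live cells in 0.85% NaCl at OD600 0.2 were exposed to compound in DMSO for 30 min at 37 °C. Dye was then added and incubated 15 min in the dark at room temperature. Fluorescence read at ex 485 nm, em 530/630 nm. Intact membrane % came from a live/dead (isopropanol-killed) standard curve, at least triplicate, mean±SD.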

Saccharomyces cerevisiae = experiment: Antibacterial activity against Saccharomyces cerevisiae after 18 to 20 hrs by microdilution method
Procedure, shortened: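 Microdilution in YEP broth against wild-type yeast grown on YEP agar. Final inoculum 1×10^5 CFU/mL. Read after 18–20 h aerobic incubation at 30 °C on plate reader, at least one duplicate.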

Bacillus subtilis [8] = experiment: Bactericidal activity against Bacillus subtilis ATCC 6051 after 18 to 20 hrs by broth microdilution method; type: functional
Streptococcus pneumoniae [9] = experiment: Bactericidal activity against Streptococcus pneumoniae R6 after 18 to 20 hrs by broth microdilution method; type: functional
Staphylococcus aureus [10] = experiment: Antibacterial activity against methicillin-resistant Staphylococcus aureus 1653 after 18 to 20 hrs by broth microdilution method; type: functional
Procedure, shortened: (§3)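 EUCAST broth microdilution in LB broth. Inoculum from 20–24 h colonies on 5% sheep blood BHI agar, final 3×10^4 CFU/mL, 18–20 h aerobic at 37 °C, plate reader, at least duplicate.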

[11] = Stability of the compound in solid state; type: physicochemical
[12] = Stability of the compound in water; type: physicochemical; settings: buffer
Pseudomonas aeruginosa = experiment: Antibacterial activity against Pseudomonas aeruginosa PA0001 after 18 to 20 hrs by broth microdilution method; type: functional
Procedure, shortened: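 EUCAST broth microdilution in LB broth. Inoculum from 20–24 h LB agar colonies (CLSI direct colony suspension), final 3×10^4 CFU/mL. Aerobic incubation 18–20 h at 37 °C, plate-reader read-out, at least one duplicate.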

Acinetobacter baumannii [13] = experiment: Antibacterial activity against Acinetobacter baumannii ATCC BAA-1605 after 18 to 20 hrs by broth microdilution method; type: functional
Procedure, shortened: (§4)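 Broth microdilution per EUCAST in TSB broth. Inoculum prepared by CLSI direct colony suspension from 20–24 h TSA colonies, final 3×10^4 CFU/mL. Aerobic incubation for 18–20 h at 37 °C, growth read on plate reader, at least one duplicate.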

Escherichia coli [14] = experiment: Antibacterial activity against N43 CGSC 5583 knock out Escherichia coli after 18 to 20 hrs by microdilution method; type: functional
Procedure, shortened: (§5)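 Broth microdilution per EUCAST in LB broth. Inoculum from 20–24 h colonies by CLSI direct colony suspension (LB agar for E. coli), final 2×10^4 CFU/mL. Read after 18–20 h aerobic incubation at 37 °C on plate reader, at least one duplicate.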

Escherichia coli [15] = experiment: Bactericidal activity against Escherichia coli DH10beta harboring pHuLUC3 after 18 to 20 hrs by microdilution method; type: functional; procedure, shortened: as §1
Klebsiella pneumoniae [16] = experiment: Antibacterial activity against Klebsiella pneumoniae ATCC 700603 after 18 to 20 hrs by broth microdilution method; type: functional; procedure, shortened: as §4
[17] = Solubility of the compound in water; type: physicochemical; settings: buffer
Acinetobacter baumannii [18] = experiment: Antibacterial activity against Acinetobacter baumannii ATCC 19606 after 18 to 20 hrs by broth microdilution method; type: functional; settings: ATCC 19606 = CIP 70.34 = JCM 6841; procedure, shortened: as §4
Bacillus subtilis [19] = experiment: Antibacterial activity against Bacillus subtilis ATCC 6051 after 18 to 20 hrs by broth microdilution method; type: functional; procedure, shortened: as §5
Enterococcus faecalis = experiment: Antibacterial activity against vancomycin resistant Enterococcus faecalis 501 after 18 to 20 hrs by broth microdilution method; type: functional
Procedure, shortened: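 EUCAST microdilution in BHI broth. Inoculum from 20–24 h colonies on 5% sheep blood BHI agar, final 3×10^4 CFU/mL, 18–20 h aerobic at 37 °C, plate reader, at least duplicate.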

Escherichia coli [20] = experiment: Antibacterial activity against Escherichia coli D22 after 18 to 20 hrs by microdilution method; type: functional; procedure, shortened: as §5
[21] = tested on: Mycolicibacterium smegmatis; experiment: Bactericidal activity against Mycobacterium smegmatis MC2 155 after 96 hrs by microdilution method; type: functional; settings: str. MC2 155, 96 h; procedure, shortened: as §2
Streptococcus pneumoniae [22] = experiment: Antibacterial activity against Streptococcus pneumoniae R6 after 18 to 20 hrs by broth microdilution method; type: functional
Procedure, shortened: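 Broth microdilution per EUCAST in BHI broth. Inoculum from colonies on BHI agar with 5% sheep blood, final 5×10^4 CFU/mL. Read after 18–20 h anaerobic incubation at 37 °C.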

Staphylococcus aureus [23] = experiment: Induction of membrane integrity impairment in Staphylococcus aureus USA300 assessed as cells with intact membrane at 2 ug/ml measured after 30 mins by Baclight assay relative to control; type: functional
Procedure, shortened: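 LIVE/DEAD BacLight fluorescence assay. Dye was then added and incubated 15 min in the dark at room temperature. Intact membrane % came from a live/dead (isopropanol-killed) standard curve, at least triplicate, mean±SD.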

[24] = Stability of the compound in organic solvent; type: physicochemical
Staphylococcus aureus [25] = experiment: Bactericidal activity against methicillin-resistant Staphylococcus aureus 1653 after 18 to 20 hrs by broth microdilution method; type: functional; procedure, shortened: as §3
Klebsiella pneumoniae [26] = experiment: Antibacterial activity against Klebsiella pneumoniae ATCC 13882 after 18 to 20 hrs by broth microdilution method; type: functional; procedure, shortened: as §4

SMILES: Cc1onc(-c2ccccc2)c1C(=O)N[C@@H]1C(=O)N2[C@@H]1SC(C)(C)[C@@H]2C(=O)O [OXACILLIN]
- MIC [1]: 32 µg/mL (≈ 79.7 µM)
- MIC (Staphylococcus aureus [2]): 16 to 32 µg/mL (≈ 39.9 to 79.7 µM)

SMILES: N[C@@H]1CONC1=O [CYCLOSERINE]
- MIC [1]: 105 µg/mL (≈ 1030 µM)

SMILES: CC[C@H]1OC(=O)[C@H](C)[C@@H](O[C@H]2C[C@@](C)(OC)[C@@H](O)[C@H](C)O2)[C@H](C)[C@@H](O[C@@H]2O[C@H](C)C[C@H](N(C)C)[C@H]2O)[C@](C)(O)C[C@@H](C)C(=O)[C@H](C)[C@@H](O)[C@]1(C)O [ERYTHROMYCIN]
- MIC (Staphylococcus aureus [2]): 8 to 64 µg/mL (≈ 10.9 to 87.2 µM)

SMILES: O=[N+]([O-])c1ccc(/N=N/Nc2ccc([N+](=O)[O-])cc2Cl)c(Cl)c1
- MIC (Escherichia coli [3]): > 128 µg/mL
- MIC [4]: > 128 µg/mL
- MIC (Staphylococcus aureus [5]): 2 µg/mL (≈ 5.62 µM)
- MBC (Staphylococcus aureus [6]): 4 µg/mL (≈ 11.2 µM)
- Activity (Staphylococcus aureus [7]): 64.6%
- MIC (Saccharomyces cerevisiae): > 128 µg/mL

SMILES: CC1(C)S[C@@H]2[C@H](NC(=O)[C@H](N)c3ccc(O)cc3)C(=O)N2[C@H]1C(=O)O [AMOXICILLIN]
- MIC [1]: 8 to 16 µg/mL (≈ 21.9 to 43.8 µM)

SMILES: CO[C@@]1(NC(=O)Cc2cccs2)C(=O)N2C(C(=O)O)=C(COC(N)=O)CS[C@@H]21 [CEFOXITIN]
- MIC [1]: 2 to 4 µg/mL (≈ 4.68 to 9.36 µM)

SMILES: C/C(=C\C(=O)OCCCCCCCCC(=O)O)C[C@@H]1OC[C@H](C[C@@H]2O[C@H]2[C@@H](C)[C@H](C)O)[C@@H](O)[C@H]1O [MUPIROCIN]
- MIC (Staphylococcus aureus [2]): 0.5 to 64 µg/mL (≈ 0.999 to 128 µM)

SMILES: CC1(C)S[C@@H]2[C@H](NC(=O)C(C(=O)O)c3ccccc3)C(=O)N2[C@H]1C(=O)O (stereo not given in full) [CARBENICILLIN]
- MIC [1]: 512 µg/mL (≈ 1350 µM)

SMILES: O=C(c1ccccc1)N(/N=N/c1ccc([N+](=O)[O-])cc1C(F)(F)F)c1ccc([N+](=O)[O-])cc1C(F)(F)F
- MBC (Bacillus subtilis [8]): 16 µg/mL (≈ 30.3 µM)
- MBC (Streptococcus pneumoniae [9]): 1 µg/mL (≈ 1.9 µM)
- MIC (Staphylococcus aureus [10]): 0.5 µg/mL (≈ 0.948 µM)
- MIC (Escherichia coli [3]): ≥ 128 µg/mL
- Stability [11]: Stable
- MIC [4]: 32 µg/mL (≈ 60.7 µM)
- MIC (Staphylococcus aureus [5]): 0.5 to 2 µg/mL (≈ 0.948 to 3.79 µM)
- MBC (Staphylococcus aureus [6]): 0.5 to 2 µg/mL (≈ 0.948 to 3.79 µM)
- Stability [12]: Stable
- MIC (Pseudomonas aeruginosa): > 128 µg/mL
- MIC (Acinetobacter baumannii [13]): > 128 µg/mL
- MIC (Escherichia coli [14]): > 128 µg/mL
- MBC (Escherichia coli [15]): > 128 µg/mL
- MIC (Klebsiella pneumoniae [16]): > 128 µg/mL
- solubility [17]: Soluble
- MIC (Acinetobacter baumannii [18]): > 128 µg/mL
- MIC (Bacillus subtilis [19]): 0.5 µg/mL (≈ 0.948 µM)
- MIC (Enterococcus faecalis): > 128 µg/mL
- MIC (Escherichia coli [20]): > 128 µg/mL
- MBC [21]: > 128 µg/mL
- MIC (Streptococcus pneumoniae [22]): 0.5 µg/mL (≈ 0.948 µM)
- Cells with intact membrane (Staphylococcus aureus [23]): 95.8%
- Stability [24]: Stable
- MBC (Staphylococcus aureus [25]): 1 µg/mL (≈ 1.9 µM)
- MIC (Klebsiella pneumoniae [26]): > 128 µg/mL
- MIC (Saccharomyces cerevisiae): > 128 µg/mL
